This is an account of results in ChEMBL document CHEMBL1140019, “Primary amides as selective inhibitors of cathepsin K” (Bioorg Med Chem Lett, 2007).

One assay has as its target Cathepsin K (Homo sapiens, UniProt P43235). The experiment in a line: Inhibition of humanized rabbit cathepsin K. The gist of the method:
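IC50 was measured against the humanized rabbit enzyme and is the mean of at least four independent titrations, reported with SEM.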

For another assay, the target named is Cathepsin S (Homo sapiens, UniProt P25774). The experiment in a line: Inhibition of human cathepsin S.
A further assay has as its target Procathepsin L (Homo sapiens, UniProt P07711). The experiment in a line: Inhibition of human cathepsin L.
The next assay addresses Cathepsin B (Homo sapiens, UniProt P07858). The experiment in a line: Inhibition of human cathepsin B.

Sequence of Cathepsin S (P25774 whole entry): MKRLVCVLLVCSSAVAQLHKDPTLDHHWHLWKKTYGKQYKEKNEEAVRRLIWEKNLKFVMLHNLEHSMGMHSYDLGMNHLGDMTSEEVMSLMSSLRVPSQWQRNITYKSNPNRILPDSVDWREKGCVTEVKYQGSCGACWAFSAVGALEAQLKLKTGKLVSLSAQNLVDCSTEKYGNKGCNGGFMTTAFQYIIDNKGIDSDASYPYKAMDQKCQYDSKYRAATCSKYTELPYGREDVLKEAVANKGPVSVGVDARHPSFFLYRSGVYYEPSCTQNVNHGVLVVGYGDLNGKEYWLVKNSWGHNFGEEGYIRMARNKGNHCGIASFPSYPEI
Sequence of Procathepsin L (P07711 whole entry): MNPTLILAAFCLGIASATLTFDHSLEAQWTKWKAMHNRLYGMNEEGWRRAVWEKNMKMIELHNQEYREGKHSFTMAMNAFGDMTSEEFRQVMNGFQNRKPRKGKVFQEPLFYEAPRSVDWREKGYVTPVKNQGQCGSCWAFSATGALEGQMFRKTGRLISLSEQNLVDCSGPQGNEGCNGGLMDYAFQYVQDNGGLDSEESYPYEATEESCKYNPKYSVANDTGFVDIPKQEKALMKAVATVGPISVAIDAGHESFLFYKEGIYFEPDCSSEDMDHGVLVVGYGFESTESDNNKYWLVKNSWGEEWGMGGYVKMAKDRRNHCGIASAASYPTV

On to `CSCC[C@H](NC(=O)[C@H](CC(C)C)N[C@@H](c1ccc(-c2ccc(S(C)(=O)=O)cc2)cc1)C(F)(F)F)C(C)=O`, for which the IC50 – broadly, the concentration that gives 50% inhibition – at Cathepsin K stood at 41 nM. Still for that read-out and setting: then `COC(=O)[C@H](CCSC)NC(=O)[C@H](CC(C)C)N[C@@H](c1ccc(-c2ccc(S(C)(=O)=O)cc2)cc1)C(F)(F)F`, with 27 nM; and `CC(C)C[C@H](N[C@@H](c1ccc(-c2ccc(S(C)(=O)=O)cc2)cc1)C(F)(F)F)C(=O)N[C@@H](C)C#N`, with 0.9 nM; and `CSCC[C@H](NC(=O)[C@H](CC(C)C)N[C@@H](c1ccc(-c2ccc(S(C)(=O)=O)cc2)cc1)C(F)(F)F)C(=O)NCC(F)(F)F`, with 277 nM. On to `CC(C)C[C@H](N[C@@H](c1ccc(-c2ccc(S(C)(=O)=O)cc2)cc1)C(F)(F)F)C(=O)N[C@@H](CCS(C)(=O)=O)C(N)=O`, for which, on Cathepsin K, the concentration for half-maximal inhibition (IC50) came to 151 nM. On to `CC(C)C[C@H](N[C@@H](c1ccc(-c2ccc(S(C)(=O)=O)cc2)cc1)C(F)(F)F)C(=O)N[C@@H](Cc1ccccc1)C(N)=O`, for which the IC50 against Cathepsin S was 66700 nM; on Procathepsin L, 17000 nM; against Cathepsin K it was 10 nM; at Cathepsin B, greater than 100000 nM.

With `CC(C)C[C@H](N[C@@H](c1ccc(-c2ccc(S(C)(=O)=O)cc2)cc1)C(F)(F)F)C(=O)N[C@@H](C)C(N)=O`, at Cathepsin K, half-maximal inhibition (IC50) required 174 nM. `CNC(=O)[C@H](CCSC)NC(=O)[C@H](CC(C)C)N[C@@H](c1ccc(-c2ccc(S(C)(=O)=O)cc2)cc1)C(F)(F)F` showed an IC50 against Cathepsin K of 67 nM.

Consider `CSC[C@H](NC(=O)[C@H](CC(C)C)N[C@@H](c1ccc(-c2ccc(S(C)(=O)=O)cc2)cc1)C(F)(F)F)C(N)=O`, for which half-maximal inhibition against Cathepsin K (IC50) required 66 nM. `CC(C)C[C@H](N[C@@H](c1ccc(-c2ccc(S(C)(=O)=O)cc2)cc1)C(F)(F)F)C(=O)N[C@H](Cc1ccccc1)C(N)=O` returned an IC50 on Cathepsin K of 6070 nM. As to `CC(C)C[C@H](N[C@@H](c1ccc(-c2ccc(S(C)(=O)=O)cc2)cc1)C(F)(F)F)C(=O)N[C@H](C#N)Cc1ccccc1`, the IC50 against Cathepsin K came to 0.6 nM. `CC(C)C[C@H](N[C@@H](c1ccc(-c2ccc(S(C)(=O)=O)cc2)cc1)C(F)(F)F)C(=O)NCC(N)=O`: the concentration for half-maximal inhibition (IC50) against Cathepsin S is 41100 nM; against Procathepsin L, 63100 nM; against Cathepsin K, 238 nM; on Cathepsin B, greater than 100000 nM. At Cathepsin K, `CSCC[C@H](NC(=O)[C@H](CC(C)C)N[C@@H](c1ccc(-c2ccc(S(C)(=O)=O)cc2)cc1)C(F)(F)F)C(=O)NCc1ccccc1` had an IC50 of 87 nM.

For `CSCC[C@H](NC(=O)[C@H](CC(C)C)N[C@@H](c1ccc(-c2ccc(S(C)(=O)=O)cc2)cc1)C(F)(F)F)C(=O)O`, on Cathepsin K, the IC50 turned out to be 120 nM. On the same count and under the same terms, under `CSCC[C@@H](C#N)NC(=O)[C@H](CC(C)C)N[C@@H](c1ccc(-c2ccc(S(C)(=O)=O)cc2)cc1)C(F)(F)F` stands 0.2 nM.

At Cathepsin K, `CSCC[C@H](NC(=O)[C@H](CC(C)C)N[C@@H](c1ccc(-c2ccc(S(C)(=O)=O)cc2)cc1)C(F)(F)F)C(=O)NS(C)(=O)=O` yielded an IC50 of 238 nM. At Cathepsin K, `CC(C)C[C@H](N[C@@H](c1ccc(-c2ccc(S(C)(=O)=O)cc2)cc1)C(F)(F)F)C(=O)NCC#N` came in with an IC50 of 0.2 nM. On to `CSCC[C@H](NC(=O)[C@H](CC(C)C)N[C@@H](c1ccc(-c2ccc(S(C)(=O)=O)cc2)cc1)C(F)(F)F)C(N)=O`, for which the IC50 against Cathepsin S is 76900 nM; against Procathepsin L, 55700 nM; against Cathepsin K, 13 nM; against Cathepsin B it was greater than 100000 nM.

As for `CC(C)C[C@H](N[C@@H](c1ccc(-c2ccc(S(C)(=O)=O)cc2)cc1)C(F)(F)F)C(=O)N[C@@H](CCc1ccccc1)C(N)=O`, at Cathepsin K, the concentration for half-maximal inhibition (IC50) was determined as 273 nM. At Cathepsin K, `CSCC[C@H](NC(=O)[C@H](CC(C)C)N[C@@H](c1ccc(-c2ccc(S(C)(=O)=O)cc2)cc1)C(F)(F)F)C(=O)N(C)C` yielded a 50% inhibitory concentration (IC50) of 1050 nM. `CC(C)C[C@H](N[C@@H](c1ccc(-c2ccc(S(C)(=O)=O)cc2)cc1)C(F)(F)F)C(=O)N[C@@H](CS(C)(=O)=O)C(N)=O` gave an IC50 on Cathepsin K of 109 nM.
